Results published in ChEMBL document CHEMBL3227952, “Potential organ- or tumor-imaging agents. 18. Radioiodinated diamines and bisquaternaries” (J Med Chem, 1979).

Columns and labels:
[1] = Drug uptake in Sprague-Dawley rat diaphragm at 6.2 to 10.4 uCi, iv after 2 hrs by liquid scintillation counting; assay type: ADME, organism-based; conditions: in vivo
How it was run: (§1)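 Adult male rats (200–420 g) given radioiodinated agent, 6.5–7.0 μCi/mg, in 0.10–0.15 mL of 0.1 N HCl. Dosing was by tail vein under ether. Rats were killed by exsanguination, three at 0.5 h and five at 2 h. Organs were rinsed, blotted and weighed, with duplicate samples counted for radioactivity. Results are % administered dose/g, mean ± SEM.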

Liver [2] = assay: Drug uptake in Sprague-Dawley rat liver at 6.2 to 10.4 uCi, iv after 0.5 hrs by liquid scintillation counting; assay type: ADME, organism-based; conditions: in vivo, in the assay text read “well-scintillation gamma counting” for “liquid scintillation counting”
How it was run: (§2)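 Three rats were killed at 0.5 h and five at 2 h by exsanguination under ether. Organs were rinsed, blotted and weighed, duplicate samples gamma-counted (87% efficiency), expressed as % administered dose/g, mean ± SEM.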

Brain [3] = assay: Drug uptake in Sprague-Dawley rat brain at 6.2 to 10.4 uCi, iv after 2 hrs by liquid scintillation counting; assay type: ADME, organism-based; conditions: in vivo; how it was run: as §1
[4] = Drug uptake in Sprague-Dawley rat ventral prostate at 6.2 to 10.4 uCi, iv after 0.5 hrs by liquid scintillation counting; assay type: ADME, organism-based, Prostate gland; conditions: in vivo
How it was run: (§3)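 Adult male Sprague-Dawley rats (200–420 g) with free access to food and water. Under ether anesthesia, each received 6.2–10.4 μCi (6.5–7.0 μCi/mg) of tracer in 0.10–0.15 mL of 0.1 N HCl vehicle, iv via the tail vein. Rats were killed by exsanguination at 0.5 h (3 rats) or 2 h (5 rats). Organs were rinsed, blotted and weighed; duplicate samples were counted. Results are % administered dose/g, mean ± SEM.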

Brain [5] = assay: Drug uptake in Sprague-Dawley rat brain at 6.2 to 10.4 uCi, iv after 0.5 hrs by liquid scintillation counting; assay type: ADME, organism-based; conditions: in vivo; how it was run: as §1
Kidney [6] = assay: Drug uptake in Sprague-Dawley rat kidney at 6.2 to 10.4 uCi, iv after 0.5 hrs by liquid scintillation counting; assay type: ADME, organism-based; conditions: in vivo
[7] = Drug uptake in Sprague-Dawley rat diaphragm at 6.2 to 10.4 uCi, iv after 0.5 hrs by liquid scintillation counting; assay type: ADME, organism-based; conditions: in vivo; how it was run: as §1
Duodenum [8] = assay: Drug uptake in Sprague-Dawley rat duodenum at 6.2 to 10.4 uCi, iv after 0.5 hrs by liquid scintillation counting; assay type: ADME, organism-based; conditions: in vivo; how it was run: as §1
Heart [9] = assay: Drug uptake in Sprague-Dawley rat heart at 6.2 to 10.4 uCi, iv after 2 hrs by liquid scintillation counting; assay type: ADME, organism-based; conditions: in vivo, in the assay text read “well-scintillation gamma counting” for “liquid scintillation counting”; how it was run: as §1
Heart [10] = assay: Drug uptake in Sprague-Dawley rat heart at 6.2 to 10.4 uCi, iv after 0.5 hrs by liquid scintillation counting; assay type: ADME, organism-based; conditions: in vivo; how it was run: as §1
Pancreas [11] = assay: Drug uptake in Sprague-Dawley rat pancreas at 6.2 to 10.4 uCi, iv after 0.5 hrs by liquid scintillation counting; assay type: ADME, organism-based; conditions: in vivo, in the assay text read “well-scintillation gamma counting” for “liquid scintillation counting”; how it was run: as §2
[12] = Drug uptake in Sprague-Dawley rat ventral prostate at 6.2 to 10.4 uCi, iv after 2 hrs by liquid scintillation counting; assay type: ADME, organism-based, Prostate gland; conditions: in vivo; how it was run: as §3
Duodenum [13] = assay: Drug uptake in Sprague-Dawley rat duodenum at 6.2 to 10.4 uCi, iv after 2 hrs by liquid scintillation counting; assay type: ADME, organism-based; conditions: in vivo; how it was run: as §1
Thyroid gland [14] = assay: Drug uptake in Sprague-Dawley rat thyroid at 6.2 to 10.4 uCi, iv after 2 hrs by liquid scintillation counting; assay type: ADME, organism-based; conditions: in vivo
Adrenal [15] = assay: Drug uptake in Sprague-Dawley rat adrenal at 6.2 to 10.4 uCi, iv after 0.5 hrs by liquid scintillation counting; assay type: ADME, organism-based, Adrenal gland; conditions: in vivo; how it was run: as §1
[16] = Drug uptake in Sprague-Dawley rat bone marrow at 6.2 to 10.4 uCi, iv after 0.5 hrs by liquid scintillation counting; assay type: ADME, organism-based; conditions: in vivo; how it was run: as §1
Pituitary gland [17] = assay: Drug uptake in Sprague-Dawley rat pituitary at 6.2 to 10.4 uCi, iv after 0.5 hrs by liquid scintillation counting; assay type: ADME, organism-based; conditions: in vivo, in the assay text read “well-scintillation gamma counting” for “liquid scintillation counting”; how it was run: as §2
Blood [18] = assay: Drug uptake in Sprague-Dawley rat blood at 6.2 to 10.4 uCi, iv after 0.5 hrs by liquid scintillation counting; assay type: ADME, organism-based; conditions: in vivo; how it was run: as §1
Kidney [19] = assay: Drug uptake in Sprague-Dawley rat kidney at 6.2 to 10.4 uCi, iv after 2 hrs by liquid scintillation counting; assay type: ADME, organism-based; conditions: in vivo, in the assay text read “well-scintillation gamma counting” for “liquid scintillation counting”; how it was run: as §2
[20] = Drug uptake in Sprague-Dawley rat dorsolateral prostate at 6.2 to 10.4 uCi, iv after 2 hrs by liquid scintillation counting; assay type: ADME, organism-based, Prostate gland; conditions: in vivo; how it was run: as §1
Adrenal [21] = assay: Drug uptake in Sprague-Dawley rat adrenal at 6.2 to 10.4 uCi, iv after 2 hrs by liquid scintillation counting; assay type: ADME, organism-based, Adrenal gland; conditions: in vivo; how it was run: as §1
[22] = Drug uptake in Sprague-Dawley rat dorsolateral prostate at 6.2 to 10.4 uCi, iv after 0.5 hrs by liquid scintillation counting; assay type: ADME, organism-based, Prostate gland; conditions: in vivo; how it was run: as §1
Spleen [23] = assay: Drug uptake in Sprague-Dawley rat spleen at 6.2 to 10.4 uCi, iv after 2 hrs by liquid scintillation counting; assay type: ADME, organism-based; conditions: in vivo
Spleen [24] = assay: Drug uptake in Sprague-Dawley rat spleen at 6.2 to 10.4 uCi, iv after 0.5 hrs by liquid scintillation counting; assay type: ADME, organism-based; conditions: in vivo, in the assay text read “well-scintillation gamma counting” for “liquid scintillation counting”; how it was run: as §2
Blood [25] = assay: Drug uptake in Sprague-Dawley rat blood at 6.2 to 10.4 uCi, iv after 2 hrs by liquid scintillation counting; assay type: ADME, organism-based; conditions: in vivo; how it was run: as §1
[26] = Drug uptake in Sprague-Dawley rat bone marrow at 6.2 to 10.4 uCi, iv after 2 hrs by liquid scintillation counting; assay type: ADME, organism-based; conditions: in vivo; how it was run: as §1
Testes [27] = assay: Drug uptake in Sprague-Dawley rat testes at 6.2 to 10.4 uCi, iv after 2 hrs by liquid scintillation counting; assay type: ADME, organism-based, Testis; conditions: in vivo
Pancreas [28] = assay: Drug uptake in Sprague-Dawley rat pancreas at 6.2 to 10.4 uCi, iv after 2 hrs by liquid scintillation counting; assay type: ADME, organism-based; conditions: in vivo
Liver [29] = assay: Drug uptake in Sprague-Dawley rat liver at 6.2 to 10.4 uCi, iv after 2 hrs by liquid scintillation counting; assay type: ADME, organism-based; conditions: in vivo, in the assay text read “well-scintillation gamma counting” for “liquid scintillation counting”; how it was run: as §2
Lung [30] = assay: Drug uptake in Sprague-Dawley rat lung at 6.2 to 10.4 uCi, iv after 2 hrs by liquid scintillation counting; assay type: ADME, organism-based; conditions: in vivo
Pituitary gland [31] = assay: Drug uptake in Sprague-Dawley rat pituitary at 6.2 to 10.4 uCi, iv after 2 hrs by liquid scintillation counting; assay type: ADME, organism-based; conditions: in vivo
Lung [32] = assay: Drug uptake in Sprague-Dawley rat lung at 6.2 to 10.4 uCi, iv after 0.5 hrs by liquid scintillation counting; assay type: ADME, organism-based; conditions: in vivo, in the assay text read “well-scintillation gamma counting” for “liquid scintillation counting”; how it was run: as §2
Testes [33] = assay: Drug uptake in Sprague-Dawley rat testes at 6.2 to 10.4 uCi, iv after 0.5 hrs by liquid scintillation counting; assay type: ADME, organism-based, Testis; conditions: in vivo
Thyroid gland [34] = assay: Drug uptake in Sprague-Dawley rat thyroid at 6.2 to 10.4 uCi, iv after 0.5 hrs by liquid scintillation counting; assay type: ADME, organism-based; conditions: in vivo

Drug uptake [1]: 0.293 % ID/g
Drug uptake (Liver [2]): 1.008 % ID/g
Drug uptake (Brain [3]): 0.088 % ID/g
Drug uptake [4]: 0.296 % ID/g
Drug uptake (Brain [5]): 0.063 % ID/g
Drug uptake (Kidney [6]): 1.926 % ID/g
Drug uptake [7]: 0.38 % ID/g
Drug uptake (Duodenum [8]): 0.485 % ID/g
Drug uptake (Heart [9]): 0.44 % ID/g
Drug uptake (Heart [10]): 0.553 % ID/g
Drug uptake (Pancreas [11]): 0.657 % ID/g
Drug uptake [12]: 0.293 % ID/g
Drug uptake (Duodenum [13]): 0.343 % ID/g
Drug uptake (Thyroid gland [14]): 3.476 % ID/g
Drug uptake (Adrenal [15]): 1.732 % ID/g
Drug uptake [16]: 0.44 % ID/g
Drug uptake (Pituitary gland [17]): 0.533 % ID/g
Drug uptake (Blood [18]): 0.073 % ID/g
Drug uptake (Kidney [19]): 1.67 % ID/g
Drug uptake [20]: 0.436 % ID/g
Drug uptake (Adrenal [21]): 1.577 % ID/g
Drug uptake [22]: 0.32 % ID/g
Drug uptake (Spleen [23]): 0.988 % ID/g
Drug uptake (Spleen [24]): 0.844 % ID/g
Drug uptake (Blood [25]): 0.041 % ID/g
Drug uptake [26]: 0.682 % ID/g
Drug uptake (Testes [27]): 0.048 % ID/g
Drug uptake (Pancreas [28]): 0.617 % ID/g
Drug uptake (Liver [29]): 0.949 % ID/g
Drug uptake (Lung [30]): 2.261 % ID/g
Drug uptake (Pituitary gland [31]): 0.681 % ID/g
Drug uptake (Lung [32]): 2.384 % ID/g
Drug uptake (Testes [33]): 0.036 % ID/g
Drug uptake (Thyroid gland [34]): 2.457 % ID/g
Structure (SMILES): NCc1ccc(CN)c([125I])c1
